# Screening data from PubChem BioAssay.
# Compounds with a hit are over-represented: about 1.6% of the library has one in this group of screens.
# Diaphorase inh: diaphorase inhibition or chemical oxidation counter-screen; diaphorase resazurin-to-resorufin fluorescence, NADH, 16 min; bacterial (C. kluyveri) enzyme, not human; inhibition, % at 20 µM; 190,000 tested, 0.69% active; AID 1217;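 active = primary screen inhibition at 20 µM above a set limit, cut at about 50% in these data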
#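 Test system: Clostridium kluyveri diaphorase enzyme / Quantity: diaphorase at 0.14 U/mL in enzyme working solution / Incubation: 16-min room-temperature incubation before reading / Benchmarks: NADH-free wells as positive control, DMSO-only neutral wells / Signal: resorufin fluorescence 544/590 nm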
# HMGR II inh: blocks class II HMG-CoA reductase of Enterococcus faecalis; purified E. faecalis HMGR, NADPH absorbance 340 nm kinetic; inhibition, % at 10 µM; 190,000 tested, 0.41% active; AID 1066;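 active = inhibition above a set limit, the median over all tested compounds plus 3 SD, cut at about 9.5% in these data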;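 note: enzyme runs in reverse so mevalonate oxidation gives rising NADPH absorbance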
# ABCG2 inh: human ABCG2 inhibition, ABCB1 as counter-screen; IgMXP3 cells, JC-1 efflux, flow cytometry; inhibition, % at 6.6 µM; Q9UNQ0; AID 1325; 190,000 tested, 0.1% active;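 active = inhibition above 80%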
#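 Incubation: cells with compound and JC-1, 10 min at 25 °C, rotating, no wash / Test system: IgMXP3 (ABCG2) plus far-red-tagged CCRF-Adr (ABCB1) cells / Compound dosing: one concentration, 6.6 µM final / Also added: JC-1 fluorescent substrate / Evaluation: efflux inhibition in percent versus controls / Detection: flow cytometry, 530 nm JC-1 signal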
# ABCB1 block: inhibitors of human ABCB1 transporter, ABCG2 counter-screen. inhibition, % at 6.6 µM. P08183. AID 1326. 190,000 tested, 0.067% active. CCRF-Adr cells, JC-1 efflux, flow cytometry; in the data active = inhibition above about 40%;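 note: higher value means more JC-1 retained so stronger ABCB1 efflux block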
# NCF1 inh: p47phox (human) inhibition; inhibition, % at 24.7 µM; 220,000 tested, 0.53% active; P14598; p47phox/p22phox peptide binding, fluorescence polarization, 2 h;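 active = inhibition above about 30%, limit read from the data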
# Target sequence (P14598 whole entry, looked up): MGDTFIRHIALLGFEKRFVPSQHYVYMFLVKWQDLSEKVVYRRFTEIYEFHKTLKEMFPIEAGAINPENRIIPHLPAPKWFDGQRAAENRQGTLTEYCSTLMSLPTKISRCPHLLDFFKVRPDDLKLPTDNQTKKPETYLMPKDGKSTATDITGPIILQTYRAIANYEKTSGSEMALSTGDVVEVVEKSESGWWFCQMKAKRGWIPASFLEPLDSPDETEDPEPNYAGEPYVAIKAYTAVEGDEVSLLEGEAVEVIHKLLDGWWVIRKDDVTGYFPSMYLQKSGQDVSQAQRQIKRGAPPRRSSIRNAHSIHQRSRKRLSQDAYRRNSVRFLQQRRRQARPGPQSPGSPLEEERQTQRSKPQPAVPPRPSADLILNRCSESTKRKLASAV
# Diaphorase act: activates diaphorase or chemically reduces, flagging diaphorase assay artifacts | activation factor at 20 µM | Diaphorase/resazurin coupled assay, resorufin fluorescence, 16 min; stronger effect = higher value; 1 = vehicle wells, 0 = NADH-free wells | 190,000 tested, 0.005% active | AID 1229;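 active = diaphorase activity raised at least twofold by the compound at 20 µM; inactive = activation factor below 2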
#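 Test system: Clostridium kluyveri diaphorase, purified enzyme. Buffer or medium: 50 mM HEPES pH 7.4 buffer plus MgCl2 and Tween 20. Also added: 0.114 mM NADH and 0.1 mM resazurin, final amounts. Dosing: compound 20 µM once, DMSO 1%. Schedule: 16 min enzyme reaction, ambient temperature. Detection: fluorescence of resorufin, 544 nm excitation, 590 nm emission.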
# Hits are given with their value; . = inactive; / = no result shown; + = active, no number.
SMILES,Diaphorase inh,HMGR II inh,ABCG2 inh,ABCB1 block,NCF1 inh,Diaphorase act
CCCSC1=C(C#N)C2(CCCCC2)C(C#N)=C(N)N1,.,.,.,.,.,.
O=C(NCC1CCCO1)c1cn(-c2ccccc2)nc1-c1ccccc1 (stereo unspecified),58,.,.,.,.,.
O=c1c(Cc2ccccc2)c(O)c2cccc3c4c(n1c23)CCCC4,/,/,/,/,.,/
Cn1nc(N)c2c(-c3ccc(Cl)cc3)c(C#N)c(N)nc21,.,.,.,.,62.3,.
Cc1ccc2cc(C(c3nnnn3C3CCCC3)N3CCN(c4ccccc4)CC3)c(=O)[nH]c2c1 (stereo unspecified),.,.,.,.,.,.
COc1cc(CNC(C)(C)C)ccc1OCC(=O)NC(C)(C)C,.,.,.,.,.,.
CC(=O)Nc1ccccc1NS(=O)(=O)c1cccc([N+](=O)[O-])c1,.,.,.,.,.,.
Cc1ccccc1OCCn1cnc2c(N)ncnc21,.,.,.,.,41,.
Cc1ccc(NC(=O)N(Cc2ccco2)Cc2cc3cc(C)cc(C)c3nc2Cl)cc1,.,.,.,.,160.1,.
COc1ccc2ccccc2c1C1CC(=O)N2CN(C)CSC2=C1C#N (stereo unspecified),52,.,.,.,.,.
COc1ccccc1C1=NC(c2ccc(F)cc2)N=C1C (stereo unspecified),.,.,.,.,.,.
COc1cc(OC)c(C2CC(=O)N3CN(c4ccccc4)CSC3=C2C#N)cc1OC (stereo unspecified),.,.,.,.,.,.
S=c1nccc(-c2cccs2)[nH]1,53.5,.,.,.,.,.
NS(=O)(=O)c1ccc(-c2ccc(/C=C3\SC(=S)N(C4CCS(=O)(=O)C4)C3=O)o2)cc1 (stereo unspecified),/,/,/,/,36,/
O=C(COCc1nc2ccccc2c(=O)[nH]1)NCC1CCCCC1,.,15.3,.,.,.,.
O=C(c1ccc(S(=O)(=O)N2CCC(c3nc4ccccc4[nH]3)CC2)cc1)N1CCOCC1,64.5,.,.,.,.,.
CC(=O)N1CCC2(CC1)C/C(=N\NC(=S)Nc1ccc(C)cc1)c1cc(O)ccc1O2,54,.,.,.,.,.
Cc1nn(Cc2ccccc2)c(=O)c2nn(-c3ccc(Cl)cc3)c(C)c12,.,.,.,.,.,.
CCc1ccccc1N1CSC2=C(C#N)C(c3cc(OC)c(OC)cc3OC)CC(=O)N2C1 (stereo unspecified),50,.,.,.,31,.
Nc1cccnc1Sc1ccc([N+](=O)[O-])cn1,50,.,.,.,.,.
CCCS(=O)(=O)N1CCN(C(=O)c2cc(OC)cc(OC)c2)CC1,.,.,.,.,.,.
CCc1ccc(OCC(=O)NC(=S)Nc2ccc(C)cc2C)c(Br)c1,.,.,.,.,.,.
CNC(=S)NNC(=O)CNc1ccc(C)c(Cl)c1,.,.,.,.,+,.
CCOc1ccc(-c2[nH]ncc2Oc2ccccc2OCC)c(O)c1,.,24,.,.,.,.
CCCSc1nc2sc3c(c2c(=O)[nH]1)CCN(Cc1ccccc1)C3,54,.,.,.,.,.
SMILES,Diaphorase inh,HMGR II inh,ABCG2 inh,ABCB1 block,NCF1 inh,Diaphorase act
CCNC(=O)c1ccc(N(C)S(=O)(=O)c2cccs2)cc1,.,.,.,.,.,.
Cc1ccccc1NC(=S)NCc1ccc2c(c1)cc(C)n2C,.,15,.,.,.,.
N#Cc1ccccc1Cn1c(=O)n(CCC(=O)NCc2ccco2)c(=O)c2ccccc21,.,.,.,.,.,.
O=C(O)CC1S/C(=N/N=C/c2ccc(-c3ccccc3[N+](=O)[O-])o2)NC1=O (stereo unspecified),52,.,.,.,.,.
COc1ccc(CNC(=O)CN(c2ccccc2)S(=O)(=O)N(C)C)cc1,.,.,.,.,.,.
O=C(c1ccc(S(=O)(=O)N2CCC(c3nc4ccccc4s3)CC2)cc1)N1CCOCC1,.,/,/,/,/,.
C=CCn1c(N)cc(=O)nc1SCC(=O)Nc1ccccc1,.,.,.,.,.,.
CCOC(=O)C1CCN(CC(=O)NC(=O)NC2CCCCC2)CC1,.,.,.,.,.,.
CCOc1ccc(CCNC(=O)C(O)c2ccccc2)cc1 (stereo unspecified),.,.,.,.,.,.
N#Cc1c(NCCCO)nc(NCc2ccccc2)c2c1CCN(Cc1ccccc1)C2,56.3,.,.,.,.,.
CN(C)C(CNC(=O)c1ccc2c(c1)S(=O)(=O)c1ccccc1C2=O)c1ccco1 (stereo unspecified),.,.,.,.,.,.
FC(F)Oc1cccc(NC(=S)N2CCN(c3ccccn3)CC2)c1,69.6,.,.,.,.,.
CN(C)NC(=S)Nc1ccc2nc(-c3ccccn3)c(-c3ccccn3)nc2c1,.,.,.,.,.,.
Cc1ccc(C(=O)NC(C)c2nc3ccccc3n2CC(=O)Nc2c(C)cc(C)cc2C)cc1 (stereo unspecified),/,/,/,/,.,/
O=C(c1ccc2c(Cl)c3c(nc2c1)CCCC3)N1CCC(N2CCCCC2)CC1,.,11.3,.,.,.,.
N#C/C(=C\C1=C(N2CCOCC2)C(=C\c2ccc(Cl)cc2)/CC1)C(=O)Nc1ccccc1F,.,.,.,.,.,.
COc1ccccc1CNc1nc(-c2cc(C)n(C)c2C)cs1,.,.,.,.,46.4,.
CCc1ccccc1NC(=O)C(C#N)Cc1cccnc1 (stereo unspecified),.,.,.,.,.,.
COc1ccc(NC(=O)c2c([N+](=O)[O-])c(C(C)(C)C)nn2C)cc1,/,/,/,/,.,/
COc1cc(Cn2c(=O)oc3ccc(C)cc32)ccc1OC(C)C,.,14,.,.,.,.
COc1cc(S(=O)(=O)N2CCC(c3nc4ccccc4s3)CC2)ccc1S(=O)(=O)NC1CCCC1,.,14,.,.,.,.
O=C(CSc1nnc2scc(-c3ccccc3)n12)Nc1nsc(-c2ccccc2)n1,.,.,.,.,45,.
CC(C)(C)CC(C)(C)NC(=S)Nc1ccc2nc(-c3ccccn3)c(-c3ccccn3)nc2c1,.,.,.,.,.,.
CC(C)(C)N1OC2CC1c1nc3ccccc3n1C2 (stereo unspecified),/,/,/,/,50,/
Cc1cc2nnc(SCC(=O)Nc3cc(S(=O)(=O)N4CCOCC4)ccc3Cl)n2c2ccccc12,.,.,.,.,.,.
OCCCNC(=S)Nc1ccc2nc(-c3ccccn3)c(-c3ccccn3)nc2c1,68.3,.,.,.,.,.
O=C(NNS(=O)(=O)c1ccccc1[N+](=O)[O-])c1ccc(F)cc1,.,.,.,.,.,.
